Data published in ChEMBL document CHEMBL4613273, “Discovery of Aryl Formyl Piperidine Derivatives as Potent, Reversible, and Selective Monoacylglycerol Lipase Inhibitors” (J Med Chem, 2020).
The source made the active and inactive calls. The rule behind the calls is not given here.

Experiments:
[1] = Stability in rat liver microsomes assessed as parent compound remaining level at 100 uM pre-incubated for 5 mins before NADPH addition and measured after 60 mins by UPLC-MS/MS analysis; format: ADME, Microsome; conditions: read-out: Stability
In short: (§1)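 Liver microsomes from human, mouse and rat were incubated with the compound. Remaining parent compound was followed at several time points up to 60 min and expressed as percent remaining.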

[2] = Stability in mouse liver microsomes assessed as parent compound remaining level at 100 uM pre-incubated for 5 mins before NADPH addition and measured after 60 mins by UPLC-MS/MS analysis; format: ADME, Microsome; conditions: read-out: Stability; in short: as §1
[3] = Cmax in Sprague-Dawley rat plasma at 10 mg/kg, ig measured over 1 to 300 mins post dose by LC-MS/MS analysis; format: ADME, organism-based; design: dose 10 mg/kg, route […]; conditions: po
[4] = AUC (0 to t) in Sprague-Dawley rat plasma at 10 mg/kg, iv measured over 1 to 300 mins post dose by LC-MS/MS analysis; format: ADME, organism-based; conditions: in vivo
[5] = Half life in Sprague-Dawley rat brain at 10 mg/kg, ig measured over 5 to 720 mins post dose by LC-MS/MS analysis
[6] = Half life in Sprague-Dawley rat plasma at 10 mg/kg, iv measured over 1 to 300 mins post dose by LC-MS/MS analysis; format: ADME, organism-based
Cannabinoid receptor 2 = Cannabinoid receptor 2 (Homo sapiens, UniProt P34972); assay: Inhibition of CB2 receptor (unknown origin) expressed in Flpin-CHO cells incubated for 10 mins by Eu-cAMP tracer based cAMP accumulation assay; format: functional, cell-based
Mus musculus [7] = assay: Antidepressant activity in ICR mouse model of reserpine-induced depression assessed as immobility time at 5 mg/kg, ig by forced swim test (reference value: 136.84 +/- 46.69 secs); format: functional
[8] = Bioavailability (0 to t) in Sprague-Dawley rat plasma at 10 mg/kg, ig measured over 1 to 300 mins post dose by LC-MS/MS analysis
[9] = Protein binding in rat plasma at 20 to 500 ng/mL by ultracentrifugation assay; format: ADME, cell-free; conditions: read-out: PPB (converted)
In short: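 Binding to rat plasma proteins was measured by ultracentrifugation across 20–500 ng/mL of compound.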

[10] = target: T1, Fatty-acid amide hydrolase 1 (Homo sapiens) (UniProt O00519); assay: Inhibition of human recombinant FAAH at 100 uM pre-incubated for 5 mins before substrate addition and further incubated for 30 mins by fluorescence assay relative to control
T1 sequence (whole entry): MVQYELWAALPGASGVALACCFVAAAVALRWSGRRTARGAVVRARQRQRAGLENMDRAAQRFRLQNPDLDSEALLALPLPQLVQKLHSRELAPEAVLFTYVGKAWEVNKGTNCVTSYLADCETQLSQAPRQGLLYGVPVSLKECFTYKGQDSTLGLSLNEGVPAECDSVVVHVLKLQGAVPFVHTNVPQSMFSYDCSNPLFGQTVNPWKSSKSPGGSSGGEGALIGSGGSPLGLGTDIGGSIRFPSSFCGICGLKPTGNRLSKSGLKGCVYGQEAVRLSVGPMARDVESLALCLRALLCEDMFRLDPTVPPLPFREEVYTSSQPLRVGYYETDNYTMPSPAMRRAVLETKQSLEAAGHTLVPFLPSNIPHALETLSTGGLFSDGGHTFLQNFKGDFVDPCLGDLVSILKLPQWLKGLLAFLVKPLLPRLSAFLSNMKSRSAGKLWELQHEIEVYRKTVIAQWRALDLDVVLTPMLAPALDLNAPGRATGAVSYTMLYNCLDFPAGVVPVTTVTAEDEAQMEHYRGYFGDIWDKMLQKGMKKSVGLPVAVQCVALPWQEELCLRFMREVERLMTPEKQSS

[11] = target: T2, Monoglyceride lipase (Homo sapiens) (UniProt Q99685); assay: Reversible inhibition of human recombinant MAGL at 1 uM pre-incubated for 5 mins before MAGL substrate 4-NPA addition followed by 10 fold dilution and measured after 10 mins
T2 sequence (whole entry): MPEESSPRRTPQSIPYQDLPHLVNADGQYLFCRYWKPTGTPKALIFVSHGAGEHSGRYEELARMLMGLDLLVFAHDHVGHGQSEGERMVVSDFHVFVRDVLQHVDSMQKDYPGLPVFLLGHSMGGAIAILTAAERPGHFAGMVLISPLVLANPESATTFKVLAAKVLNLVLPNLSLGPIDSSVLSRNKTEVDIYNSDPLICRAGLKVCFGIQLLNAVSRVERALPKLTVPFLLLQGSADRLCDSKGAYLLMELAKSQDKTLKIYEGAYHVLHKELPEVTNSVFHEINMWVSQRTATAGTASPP
In short: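 Human MAGL was preincubated with 1 μM inhibitor and then diluted 10-fold to a final 0.1 μM. Percent inhibition after dilution was compared with direct 1 μM and 0.1 μM samples to judge reversibility.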

Monoglyceride lipase = target: T3, Monoglyceride lipase (Homo sapiens, UniProt Q99685); assay: Competitive inhibition of human recombinant MAGL at 31.25 nM to 125 nM pre-incubated for 5 mins before MAGL substrate addition and further incubated for 10 mins
T3 sequence (Q99685 whole entry): T2 sequence (whole entry)
In short: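 Mode of inhibition was assessed from Michaelis–Menten kinetics run at several inhibitor concentrations. Enzyme activity was plotted against substrate concentration and fitted to a mixed-model inhibition (competitive, uncompetitive and noncompetitive terms), giving Vmax, Km and α.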

Cannabinoid receptor 1 = Cannabinoid receptor 1 (Homo sapiens, UniProt P21554); assay: Inhibition of CB1 receptor (unknown origin) expressed in Flpin-CHO cells at 10 uM incubated for 10 mins by Eu-cAMP tracer based cAMP accumulation assay relative to control
[12] = target: T4, Fatty-acid amide hydrolase 1 (Homo sapiens, UniProt O00519); assay: Inhibition of human recombinant FAAH pre-incubated for 5 mins before substrate addition and further incubated for 30 mins by fluorescence assay
T4 sequence (O00519 whole entry): T1 sequence (whole entry)

Mus musculus [13] = assay: Antidepressant activity in ICR mouse model of reserpine-induced depression assessed as reduction in fear at 4 to 16 mg/kg, sc for 6 days followed by reserpine injection 2 hrs after last compound dose and measured after 2 hrs; format: functional, organism-based
In short: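 In mice, depression was induced with reserpine 4 mg/kg, and the compound was given s.c. at 4, 8 or 16 mg/kg. Controls received phosphate buffer alone. Awakening, finger contact, fear, head touch, autonomous movement, straight and eyelid closure were scored. Data are mean ± SD of 3 independent experiments.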

[14] = target: T2, Monoglyceride lipase (Homo sapiens); assay: Reversible inhibition of human recombinant MAGL pre-incubated for up to 60 mins before MAGL substrate addition and further incubated for 10 mins
In short: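 The inhibitor was preincubated with MAGL for 0, 30 or 60 min before substrate was added to start the reaction. IC50 (nM) was determined at each preincubation time, from 3 independent experiments.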

[15] = Half life in Sprague-Dawley rat plasma at 10 mg/kg, ig measured over 1 to 300 mins post dose by LC-MS/MS analysis; format: ADME, organism-based; conditions: po
[16] = Stability in human liver microsomes assessed as parent compound remaining level at 100 uM pre-incubated for 5 mins before NADPH addition and measured after 60 mins by UPLC-MS/MS analysis; format: ADME, Microsome; conditions: read-out: Stability; in short: as §1
[17] = AUC (0 to t) in Sprague-Dawley rat plasma at 10 mg/kg, ig measured over 1 to 300 mins post dose by LC-MS/MS analysis; format: ADME, organism-based; conditions: in vivo, po

Sequence of Cannabinoid receptor 2 (P34972 whole entry): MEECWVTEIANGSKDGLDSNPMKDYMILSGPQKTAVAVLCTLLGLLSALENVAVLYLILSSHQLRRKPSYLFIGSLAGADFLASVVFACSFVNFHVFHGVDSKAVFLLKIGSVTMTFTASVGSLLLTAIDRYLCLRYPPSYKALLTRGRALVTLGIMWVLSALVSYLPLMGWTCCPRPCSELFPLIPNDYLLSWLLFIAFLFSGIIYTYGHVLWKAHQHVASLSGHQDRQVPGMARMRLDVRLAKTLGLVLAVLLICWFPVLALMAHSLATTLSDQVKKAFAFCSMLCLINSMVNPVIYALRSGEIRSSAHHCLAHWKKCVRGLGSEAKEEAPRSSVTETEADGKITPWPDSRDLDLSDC
Sequence of Cannabinoid receptor 1 (P21554 whole entry): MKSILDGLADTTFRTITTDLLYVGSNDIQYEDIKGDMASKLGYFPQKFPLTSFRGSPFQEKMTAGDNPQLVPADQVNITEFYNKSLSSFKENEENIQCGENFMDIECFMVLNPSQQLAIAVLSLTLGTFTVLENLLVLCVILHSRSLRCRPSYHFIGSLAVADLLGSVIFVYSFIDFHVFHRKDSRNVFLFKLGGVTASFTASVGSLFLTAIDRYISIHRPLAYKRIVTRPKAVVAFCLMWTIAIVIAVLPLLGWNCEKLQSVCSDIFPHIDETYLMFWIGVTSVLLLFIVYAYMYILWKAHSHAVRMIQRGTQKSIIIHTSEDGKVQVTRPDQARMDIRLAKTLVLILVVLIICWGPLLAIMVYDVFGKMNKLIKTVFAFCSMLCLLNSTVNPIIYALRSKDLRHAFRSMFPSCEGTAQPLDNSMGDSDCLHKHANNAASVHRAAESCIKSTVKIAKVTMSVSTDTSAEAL

- remaining at 1 h, 100 µM [1]: 17.3%
- remaining at 1 h, 100 µM [2]: 57.9%
- Cmax [3]: 83.1 ng/mL
- AUCt [4]: 80893 µg·min/L
- half-life [5]: 2.44 h
- half-life [6]: 1.1 h
- EC50 (Cannabinoid receptor 2): > 10 µM
- bioavailability [8]: 12.2%
- fraction unbound [9]: 0.229
- inhibition [10]: 41.3%
- inhibition [11]: Active
- Ki (Monoglyceride lipase): 0.0134 µM
- inhibition (Cannabinoid receptor 1): 29.7%
- IC50 [12]: > 100 µM
- inhibition [14]: Active
- half-life [15]: 4.96 h
- remaining at 1 h, 100 µM [16]: 88.5%
- AUCt [17]: 9913.54 µg·min/L
SMILES: O=C(Nc1cccc(Cl)c1)C1CCN(C(=O)c2ccc3ccccc3c2)CC1
- Time (Mus musculus [7]): 89.38 s
- Activity (Mus musculus [13]): Active
